{"source": "PubChem BioAssay AID624074", "about": "(Broad Institute, 2012)", "note": "Calls of active or inactive are those of the source.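 Rule for the calls: active = fitted curve reaches a 35% growth drop -35 below twice the top tested dose; inactive = activity in the wrong direction, or the rest.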"}
{"tested_on": "not listed separately", "assay": "efflux-deficient P. aeruginosa PAK growth delay, dose response, whole organism, PAK mexAB-OprM mutant, OD600, EDDHA, dry powder, set 4 (AID 624074)", "details": "P. aeruginosa PAK ΔmexAB-oprM growth with EDDHA, OD600, 28 h; at 100 µM (top of the series)", "in_short": "(§1)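 Test system – Pseudomonas aeruginosa PAK with efflux-deficient ΔmexAB-oprM deletion, whole cells · Reagent – 2 µM EDDHA chelator · Dosing – dose series of compound, final 15 nM to 100 µM · Timing – 28 h at 30 °C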"}
{"smiles": "COCCC(C#N)c1ccc(F)cc1", "note": "(stereo unspecified)", "activity change, negative = growth inhibition": "-11.9% (inactive)"}
{"smiles": "CCCCC(c1ccc(Cl)cc1)c1nn[nH]n1", "note": "(stereo unspecified)", "activity change, negative = growth inhibition": "-10.1% (inactive)"}
{"smiles": "CCCCC(C#N)c1ccc(F)cn1", "note": "(stereo unspecified)", "activity change, negative = growth inhibition": "-15.7% (inactive)"}
{"smiles": "COCCNC(C#N)c1ccc(Cl)cc1", "note": "(stereo unspecified)", "activity change, negative = growth inhibition": "-1.19% (inactive)"}
{"tested_on": "P. aeruginosa PAK ΔmexAB-oprM growth with EDDHA, OD600, 28 h", "assay": "efflux-deficient P. aeruginosa PAK growth delay, dose response, whole organism, PAK mexAB-OprM mutant, OD600, EDDHA, dry powder, set 4 (AID 624074)", "details": "not given", "in_short": "as §1", "units": {"AC35": "µM"}}
{"smiles": "N#CC(c1ccc(Cl)cc1)c1cccc(C(F)(F)F)n1", "note": "(stereo unspecified)", "AC35": 29}
{"smiles": "N#CC(c1ccc(F)cc1)c1cccc(C(F)(F)F)n1", "note": "(stereo unspecified)", "AC35": 25.6}
{"smiles": "N#CC(c1cccc(C(F)(F)F)n1)c1ccc(Cl)cc1F", "note": "(stereo unspecified)", "AC35": 37.8}
{"smiles": "N#CC(c1ccc(Cl)cc1)c1ncccc1Cl", "note": "(stereo unspecified)", "AC35": 56.2}
{"smiles": "N#CC(c1ccc(Cl)cc1)c1cccc(Cl)n1", "note": "(stereo unspecified)", "AC35": 60.3}
{"smiles": "N#CC(c1cccc(Cl)n1)c1ccc(Cl)cc1F", "note": "(stereo unspecified)", "AC35": 47.5}
{"smiles": "N#CC(c1ccc(Cl)cc1)c1ccc(Cl)cn1", "note": "(stereo unspecified)", "AC35": 72}
